Screens: PubChem BioAssay, several laboratories
Most compounds without a hit are left out; they make up all but 2.1% or so of the library.
Runt-SMMHC FRET = inhibitors of human RUNX1 Runt domain binding to CBFb-SMMHC; Q01196+Q13951; Cerulean-Runt/Venus-CBFb-SMMHC FRET ratio 530/480, 1 h; hit rate 0.74% among 220,000; inhibition, % at 20 µM;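 active = mean inhibition across duplicate retests at 20 µM reaching about 50%, limit read from the data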;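 note: inhibitors lower the FRET ratio by blocking Runt binding to CBFb-SMMHC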
Target sequence (Q01196 whole entry, looked up, the tested form may be a part): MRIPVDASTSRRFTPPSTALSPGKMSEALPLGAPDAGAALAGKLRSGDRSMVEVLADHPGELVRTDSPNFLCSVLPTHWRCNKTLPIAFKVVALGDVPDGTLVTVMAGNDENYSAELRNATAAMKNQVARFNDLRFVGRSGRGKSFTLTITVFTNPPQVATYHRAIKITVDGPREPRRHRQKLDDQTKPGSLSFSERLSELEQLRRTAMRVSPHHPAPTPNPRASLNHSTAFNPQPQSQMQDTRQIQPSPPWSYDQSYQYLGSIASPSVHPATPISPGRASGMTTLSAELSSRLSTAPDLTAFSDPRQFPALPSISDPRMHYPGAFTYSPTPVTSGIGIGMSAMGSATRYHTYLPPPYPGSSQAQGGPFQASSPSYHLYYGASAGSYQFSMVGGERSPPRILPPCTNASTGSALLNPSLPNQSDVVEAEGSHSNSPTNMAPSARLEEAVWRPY
Target sequence (Q13951 whole entry, looked up, the tested form may be a part): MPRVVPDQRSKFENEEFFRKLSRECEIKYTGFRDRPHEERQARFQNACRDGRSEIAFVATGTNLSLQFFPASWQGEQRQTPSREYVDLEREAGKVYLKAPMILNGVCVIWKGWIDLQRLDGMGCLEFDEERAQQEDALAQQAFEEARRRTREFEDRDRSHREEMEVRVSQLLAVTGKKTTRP
Runt-CBFb FRET = inhibitors of human RUNX1 Runt domain binding to CBFb. Q01196+Q13951. Cerulean-Runt/Venus-CBFb FRET ratio 530/480, 1 h. inhibition, % at 20 µM. hit rate 0.46% among 220,000;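 active = inhibition over about 50% at 20 µM in the single-dose screen, limit read from the data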
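Schedule: protein complex preformed 1 h, compound exposure 1 h, room temperature, dark; test system: Cerulean-labeled Runt domain protein; amount: 100 nM per protein; buffer or medium: Tris 50 mM pH 7.5, KCl, K2SO4, 0.01% BSA; read-out: loss of energy transfer signal; detection: FRET fluorescence; controls: 5 µM unlabeled CBFb as full-inhibition high control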
Hck-Nef inh = blocks Nef-activated human Hck kinase; inhibition, % at 20 µM; Recombinant Hck-YEEI plus Nef, Z-Lyte FRET kinase assay; hit rate 0.68% among 220,000; AID 463187;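 active = Hck-Nef kinase inhibition above about 50%, limit read from the data; inactive = inhibition below that limit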
Tb hexokinase = T. brucei hexokinase 1 inhibition | recombinant TbHK1, G6PDH-coupled NADH A340 | inhibition, % at 10 µM | hit rate 0.11% among 220,000 | AID 1430;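 active = inhibition of 50% or more in the single-dose primary screen; inactive = inhibition below 50%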
p97 ATPase inh = human p97 ATPase inhibition; P55072; recombinant p97 ATPase, Kinase-Glo ATP luminescence, 3 h; inhibition, % at 8 µM; hit rate 0.42% among 220,000; in the data active = inhibition above about 15%
RanGTP-Imp inh = inhibitors of RanGTP-importin-beta interaction, primary screen, biochemical, FRET, CFP-Ran, YFP-importin-beta, homogeneous | cell-free CFP-Ran/YFP-importin-beta FRET ratio | inhibition, % (test concentration not listed) | hit rate 1.1% among 300,000;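 active = more than half of the replicate wells show a fall in the fluorescence ratio signal beyond about 16%, limit read from the data, passing the limit was not always enough; inconclusive = exactly half of the replicate wells pass the set limit; inactive = fewer than half of replicates pass the limit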
A number is an active result; n = inactive; u = inconclusive; x = not tested or not shown; + = active, no number.

SMILES	Runt-SMMHC FRET	Runt-CBFb FRET	Hck-Nef inh	Tb hexokinase	p97 ATPase inh	RanGTP-Imp inh
CCn1c(C)c(C(C)=O)c(N2CCN(c3ccccc3)CC2)nc1=S	n	n	n	n	n	19.5
O=C(O)c1cc(-c2ccc(/C=C3\NC(=O)N(c4ccc(Cl)cc4)C3=O)o2)ccc1Cl	81	n	n	n	n	n
O=[N+]([O-])c1cccc(C2CC(c3ccccc3)=NN2c2ccccc2)c1 (stereo unspecified)	x	x	x	x	x	n
Cn1nccc1NS(=O)(=O)c1ccc(C(C)(C)C)cc1	n	n	n	n	n	n
O=C(c1cnn2c(C(F)(F)F)cc(-c3cccs3)nc12)N1CCCC1	n	n	n	n	n	n
Cc1cc2c(c(=O)n1C)C(Cc1ccccc1)C(C#N)=C(N)O2 (stereo unspecified)	146	123	n	n	n	63
CCOC(=O)c1c(NC(=O)CSc2nnc(C)s2)sc2c1CCC(CC)C2 (stereo unspecified)	n	n	n	n	n	n
COc1cc(OC)cc(N2CCN(S(=O)(=O)c3ccc(-n4cnnn4)cc3)CC2)c1	x	x	x	x	x	n
COc1ccc(CNC(=O)c2cc3c(=O)n4cccc(C)c4nc3n(CC3CCCO3)c2=N)cc1 (stereo unspecified)	x	x	x	x	x	77
CCC(C)NC(=O)Cn1c(-c2ccccc2)cc(C(C)=O)c1C (stereo unspecified)	n	n	n	n	n	n
CCCN=C1N/C(=C\c2ccco2)C(=O)N1c1ccccc1	n	n	n	n	n	n
O=C1OCC2OC(O)C(O)C(O)C2OC(=O)c2cc(O)c(O)c(O)c2-c2c(O)c(O)c3oc(=O)c4c(c(O)c(O)c5oc(=O)c2c3c54)-c2c1cc(O)c(O)c2O (stereo unspecified)	n	n	n	54	x	x
c1ccc2c(c1)ncc1cccn12	n	n	n	n	n	n
c1csc(CNc2ncnc3nc[nH]c23)c1	n	n	n	n	n	n
N#C/C(=C\c1c(N2CCCCC2)nc2ccccn2c1=O)C(=O)NCc1ccco1	n	65	n	n	n	n
CC(=O)Oc1ccc2cc(-c3ccccc3)c(=O)oc2c1	81.2	n	n	n	n	81.0
O=C1OCCN1C(=O)[C@H]1[C@H](c2ccc(Cl)cc2)C(c2cccc(Cl)c2)=NN1c1ccccc1	n	n	n	n	n	29.7
O=c1c2c([N+](=O)[O-])cc([N+](=O)[O-])cc2sn1-c1ccc(Br)cc1	n	n	n	92.0	n	x
O=C(/C(=C(\O)c1ccccc1)c1nc2ccccc2[nH]1)c1ccccc1	n	n	n	n	n	u
O=C(Nc1ccc(Br)cc1)c1cccc(N2C(=O)CCC2=O)c1	x	x	x	x	x	n
C=CCn1c(=N)c(C(=O)NCCCOC)cc2c(=O)n3cc(C)ccc3nc21	79	n	187	n	n	n
CCC(C)NC(=O)C(NS(=O)(=O)c1ccc2c(c1)c(=O)n(C)c(=O)n2C)c1ccccc1 (stereo unspecified)	n	n	n	n	n	x
Cc1cc(NC(=O)C2CC2)n(-c2nc3ccccc3s2)n1	n	n	n	n	n	n
CCCCn1c(N)c(NCC)c(=O)[nH]c1=O	69.6	n	n	n	n	x
Cc1c(-c2ccc(Cl)cc2)oc(=O)c2c(N)n(-c3ccccc3)nc12	n	n	n	n	n	n
SMILES	Runt-SMMHC FRET	Runt-CBFb FRET	Hck-Nef inh	Tb hexokinase	p97 ATPase inh	RanGTP-Imp inh
Cc1cccc(N2CCN(C(=O)Cn3sc4nc(C)cc(C)c4c3=O)CC2C)c1 (stereo unspecified)	74	n	n	n	n	n
CCOC(=O)C1CCCN(S(=O)(=O)c2ccc(S(=O)(=O)N(CC)CC)cc2)C1 (stereo unspecified)	n	n	n	n	n	n
FC(F)(F)c1cccc(Cc2noc(CN3CCCC(OCc4ccccn4)C3)n2)c1 (stereo unspecified)	n	n	n	n	n	n
CCOC(=O)c1c(NC(=O)c2ccco2)n(C2CCCCC2)c2nc3ccccc3nc12	n	n	n	n	n	79.1
O=C(NCc1ccco1)c1cnn2c(C(F)F)cc(-c3ccccc3)nc12	n	n	n	n	n	32
Cc1ccc(S(=O)(=O)NC(C(=O)Oc2ccc3c(C(F)(F)F)cc(=O)oc3c2)c2ccccc2)cc1 (stereo unspecified)	59.3	n	n	n	n	36.4
C=CCn1c(=N)c(C(=O)NCCCOC)cc2c(=O)n3ccccc3nc21	82	n	+	n	n	175
